Measurements from different studies.
Target: Protein kinase C delta type (PRKCD, Homo sapiens, UniProt Q05655)

The remaining binding of CC1CCCN1c1nccc(-c2cnn3ncccc23)n1 (stereo not drawn) is reported as 100% (binding; 1 µM).
With C[C@H](c1ccnc(Nc2nc3ccc(-c4cc(N(C)C)ncn4)cc3[nH]2)c1)N1CCN(C(=O)CC(F)(F)F)CC1 the remaining binding was 100% (cell-free assay, competition with immobilised ligand; 0.1 µM).
With CN(C)c1nccc(-c2cnn3ncccc23)n1 the remaining binding was 100% (binding; 1 µM).
For O=C(NCCCN1CCOCC1)c1ccc(Nc2nccc(-c3cc4ccccc4s3)n2)cc1, the remaining binding was 81% (binding, competition with immobilised ligand; 1 µM).
With CNC(=O)[C@@H]1CC[C@@H](n2c(-c3ccc4cnccc4c3)nc3ccc(C(=O)NCc4cccc(C(N)=O)c4)cc32)C1 the remaining binding was 81% (binding, competition with immobilised ligand; 1 µM).
CS(=O)(=O)N1CCCC(NC(=O)[C@H](CCC2CCCCC2)NC(=O)c2ccc(CNc3ncnc4c3nnn4-c3ccccc3)cc2)C1 (stereo partly drawn) gave a remaining binding of 80% (cell-free assay, competition with immobilised ligand; 0.1 µM).
COc1cnc(Nc2cccc(S(N)(=O)=O)c2)nc1N1CCN(c2ccccc2)C(=O)C1 gave a remaining binding of 100% (binding, competition with immobilised ligand; 1 µM).
For CN(CCCC(F)(F)F)c1nccc(-c2cnn3ncccc23)n1, the remaining binding was 90% (binding; 1 µM).
Cc1cc(NC(=O)c2cccc(S(F)(F)(F)(F)F)c2)cc(-n2ccn3nc(-c4cccnc4)cc23)c1 has a remaining binding of 95.8% (cell-free assay, competition with immobilised ligand; 1 µM).
N[C@H]1CCN(c2nccc(-c3cnn4ncccc34)n2)C1 has a remaining binding of 100% (binding; 1 µM).
O=C(NCc1ncc(C(F)(F)F)cc1Cl)c1ccc2c(c1)C1(CCS(=O)(=O)CC1)[C@@H](C1CC1)N2S(=O)(=O)c1ccc(F)cc1 has a remaining binding of 100% (cell-free assay, competition with immobilised ligand; 1 µM).
With C[C@H]1CCN(c2nccc(-c3cnn4ncccc34)n2)C1 the remaining binding was 100% (binding; 1 µM).
The remaining binding of O=C(NCC1CCOCC1)c1n[nH]cc1NC(=O)c1c(F)cccc1F is reported as 100% (binding, competition with immobilised ligand; 1 µM).
For c1cncc(-c2cccc(Nc3nccc(NC4CCCCC4)n3)c2)c1, the remaining binding was 45% (binding, competition with immobilised ligand; 10 µM).
O=C(N[C@H]1CCCCC/C=C\C2C[C@@]2(C(=O)O)NC(=O)[C@@H]2C[C@@H](Oc3ccncc3)CN2C1=O)OC1CCCC1 (stereo partly drawn) has a remaining binding of 100% (cell-free assay, competition with immobilised ligand; 1 µM).
C[C@@H](c1ccc(-n2cnc3c(N)ncnc32)cc1)N1CCc2nn(C)c(Cc3ccccc3)c2C1=O gave a remaining binding of 100% (binding, competition with immobilised ligand; 0.1 µM).
C=CC(=O)N1CCC(C(=O)NCC(=O)N2CCN(c3nc(-c4cnc(N)nc4C(F)F)nc(N4CCOCC4)n3)CC2)CC1 has a remaining binding of 100% (binding, competition with immobilised ligand; 1 µM).
O=C(NCCCN1CCOCC1)c1ccc(Nc2ncc(Cl)c(-c3ccc(Cl)s3)n2)cc1 has a remaining binding of 81% (binding, competition with immobilised ligand; 1 µM).
With CCCOc1ccc([C@@H]2[C@@H](C(=O)O)[C@H](c3ccc4c(c3)OCO4)CN2CC(=O)Nc2c(CC)cccc2CC)cc1 the remaining binding was 100% (cell-free assay, competition with immobilised ligand; 1 µM).
F[C@@H]1CCN(c2nccc(-c3cnn4ncccc34)n2)C1 gave a remaining binding of 100% (binding; 1 µM).
The remaining binding of O=C(c1ccc(Nc2nccc(-c3cc4ccccc4s3)n2)cc1)N1CCC(N2CCCC2)CC1 is reported as 86% (binding, competition with immobilised ligand; 1 µM).
